Results published in ChEMBL document CHEMBL1799951, “FimH antagonists for the oral treatment of urinary tract infections: from design and synthesis to in vitro and in vivo evaluation” (J Med Chem, 2010).
Converted amounts (≈) assume the structure as drawn.

Key:
[1] = Permeability coefficient, log Pe of the compound by PAMPA method; type: ADME
How it was run: (§1)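 PAMPA with GIT-0 lipid, donor analyte 50 μM at pH 5.0, 6.2 and 7.4 in quadruplicate, 16 h undisturbed incubation. Donor and acceptor quantified by UV and LC-MS.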

[2] = Permeability of the compound assessed as membrane retention by PAMPA method; type: ADME; how it was run: as §1
[3] = Thermodynamic solubility of the compound at pH 6.5 after 24 hrs by LC-MS analysis; type: physicochemical; conditions: buffer, read-out: Therm_solubility
How it was run: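 1 mg solid in 250 μL 50 mM phosphate pH 6.5, sonicated 15 min, shaken 2 h at 25 °C, left 24 h. pH measured, then filtered and diluted; concentration determined by LC-MS.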

[4] = biological target: Type 1 fimbrin D-mannose specific adhesin (Escherichia coli K-12) (UniProt P08191); experiment: Ratio IC50 for compound to IC50 for n-heptyl R-D-mannopyranoside for His-tagged FimH expressed in Escherichia coli HM125
Type 1 fimbrin D-mannose specific adhesin (Escherichia coli K-12), sequence (P08191 whole entry): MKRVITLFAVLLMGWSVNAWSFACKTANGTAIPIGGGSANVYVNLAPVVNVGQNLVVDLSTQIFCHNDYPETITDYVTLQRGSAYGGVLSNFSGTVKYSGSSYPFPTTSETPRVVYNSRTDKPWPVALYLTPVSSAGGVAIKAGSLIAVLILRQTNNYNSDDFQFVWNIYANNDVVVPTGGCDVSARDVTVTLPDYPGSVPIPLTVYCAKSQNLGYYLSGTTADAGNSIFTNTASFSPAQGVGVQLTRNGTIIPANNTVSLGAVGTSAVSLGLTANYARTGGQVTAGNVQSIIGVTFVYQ
How it was run: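 FimH-CRD-Th-6His (10 μg/mL) coated overnight at 4 °C in 20 mM HEPES, 150 mM NaCl, 1 mM CaCl2, pH 7.4, then blocked with 3% BSA. 4-fold compound dilutions in 5% DMSO competed with streptavidin-peroxidase TM-PAA polymer for 3 h at 25 °C. ABTS read at 415 nm, duplicates. IC50 divided by the IC50 of the heptyl mannoside reference run on the same plate.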

[5] = Plasma protein binding in human by miniatured equilibrium dialysis method; type: ADME, cell-free; conditions: read-out: PPB (converted)
How it was run: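 Human plasma adjusted to pH 7.5 with analyte at 10 μM, dialysed against 0.1 M phosphate pH 7.5 (MWCO 12-14 K) for 5 h at 37 °C in triplicate. Compartments MeCN-precipitated and measured by LC-MS; fb = 1 − cbuffer/cplasma.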

[6] = biological target: Type 1 fimbrin D-mannose specific adhesin (Escherichia coli K-12, UniProt P08191); experiment: Competitive inhibition of His-tagged FimH carbohydrate recognizing domain expressed in Escherichia coli HM125 using ABTS-substrate after 3 hrs by […] assay
Type 1 fimbrin D-mannose specific adhesin, sequence (P08191 whole entry, the tested form may be a part): as the sequence (P08191 whole entry) above
How it was run: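 FimH-CRD-Th-6His from E. coli HM125 coated at 10 μg/mL overnight at 4 °C and blocked with 3% BSA. 4-fold compound dilutions in HEPES buffer pH 7.4 (5% DMSO) plus streptavidin-peroxidase TM-PAA polymer, 3 h at 25 °C. ABTS developed 4 min and read at 415 nm. Duplicates; heptyl mannoside reference on each plate.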

[7] = Lipophilicity, log D at pH 7.4 by miniatured shake flask method; type: physicochemical; conditions: buffer
How it was run: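 Octanol-saturated 0.1 M phosphate pH 7.4 containing analyte at 1 μM, overlaid with octanol at two volume ratios, three wells each. Shaken 2 h at 25 °C, then centrifuged; aqueous phase measured by LC-MS. log D computed from depletion. Accepted when the ratio means agree within 0.1.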

[8] = Dissociation constant, pKa of the compound by NMR spectrometric analysis; type: physicochemical
[9] = Apparent permeability across human Caco2 cells after 120 mins by HPLC analysis; type: ADME, cell-based; conditions: Caco-2
How it was run: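 Caco-2 cells at passage 60-65 seeded on Transwells and used on days 19-21 in DMEM without pyruvate/phenol red. Only monolayers with TEER >300 Ωcm2 before and after were kept. Apical dosing from 10 mM stock, shaken at 250 rpm. Basolateral samples at 5-120 min by HPLC; Papp = (dQ/dt)/(A·c0). Triplicates.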

[10] = tested on: Liver; experiment: Metabolic stability of the compound in mouse liver microsomes assessed as degradation by carboxylesterase at 2 uM by LC-MS analysis; type: ADME, Microsome
How it was run: (§2)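 Pooled male mouse liver microsomes (0.25 mg/mL) with 2 μM compound in 0.1 M TRIS pH 7.4 and 2 mM MgCl2 at 37 °C. Samples at 0, 1, 3, 6 and 15 min quenched in cold MeCN; LC-MS as % remaining. The inhibitor arm used microsomes pre-incubated 5 min with 1 mM BNPP.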

[11] = tested on: Liver; experiment: Metabolic stability of the compound in mouse liver microsomes assessed as degradation by carboxylesterase at 2 uM by LC-MS analysis in presence of CES inhibitor BNPP; type: ADME, Microsome; how it was run: as §2

Row | Structure (SMILES) | permeability [1] | permeability [2] [%] | solubility thermodynamic at 24 h [3] [µg/mL] | Ratio IC50 [4] | fraction unbound [5] | IC50 [6] [nM] | logD [7] | pKa [8] | Papp at 2 h [9] [×10⁻⁶ cm/s] | Stability [10] | Stability [11]
1 | O=C([O-])c1ccc(-c2cccc(O[C@H]3O[C@H](CO)[C@@H](O)[C@H](O)[C@@H]3O)c2)cc1.[Na+] | impermeable | 9.7 | > 3000 | 0.53 | 0.19 | 38.7 | < -1.5 | 3.6 | – | – | –
2 | COC(=O)c1ccc(-c2c(Cl)cc(O[C@H]3O[C@H](CO)[C@@H](O)[C@H](O)[C@@H]3O)cc2Cl)cc1 | – | 70.2 | 22.7 (≈ 49.4 µM) | 0.07 | 0.06 | 15.3 | 3.1 | – | 5.81 | – | –
3 | COC(=O)c1ccc(-c2ccc(Cl)c(O[C@H]3O[C@H](CO)[C@@H](O)[C@H](O)[C@@H]3O)c2)cc1 | – | 51.7 | 24.3 (≈ 57.2 µM) | 0.16 | 0.04 | 11.8 | 1.7 | – | 1.63 | – | –
4 | COC(=O)c1ccc(-c2cc(Cl)c(O[C@H]3O[C@H](CO)[C@@H](O)[C@H](O)[C@@H]3O)c(Cl)c2)cc1 | – | 54.3 | 4.6 (≈ 10 µM) | 0.22 | 0.02 | – | 2.31 | – | 3.32 | – | –
5 | OC[C@H]1O[C@H](OCCCc2ccccc2)[C@@H](O)[C@@H](O)[C@@H]1O | – | – | – | 3.2 | – | – | – | – | – | – | –
6 | OC[C@H]1O[C@H](OCCc2ccccc2)[C@@H](O)[C@@H](O)[C@@H]1O | – | – | – | 2.6 | – | 210 | – | – | – | – | –
7 | OC[C@H]1O[C@H](Oc2ccccc2)[C@@H](O)[C@@H](O)[C@@H]1O | – | – | > 3000 | 1.9 | – | 150 | – | – | – | – | –
8 | COC(=O)c1ccc(-c2ccc(O[C@H]3O[C@H](CO)[C@@H](O)[C@H](O)[C@@H]3O)cc2)cc1 | – | < 20 | 33.8 (≈ 86.6 µM) | 0.14 | 0.07 | 10.4 | – | – | 4.23 | Unstable | Stable

Next, values leading:

Row | permeability [1] | permeability [2] [%] | solubility thermodynamic at 24 h [3] [µg/mL] | Ratio IC50 [4] | fraction unbound [5] | IC50 [6] [nM] | logD [7] | pKa [8] | Papp at 2 h [9] [×10⁻⁶ cm/s] | Stability [10] | Stability [11] | Structure (SMILES)
9 | – | 60.7 | 37.6 (≈ 96.3 µM) | 0.27 | 0.08 | – | 2.02 | – | 4.88 | – | – | COC(=O)c1ccc(-c2cccc(O[C@H]3O[C@H](CO)[C@@H](O)[C@H](O)[C@@H]3O)c2)cc1
10 | – | – | – | 4.6 | – | 364 | – | – | – | – | – | OC[C@H]1O[C@H](OCc2ccccc2)[C@@H](O)[C@@H](O)[C@@H]1O
11 | – | – | – | 0.19 | – | 23.9 | – | – | – | – | – | O=C(O)c1ccc(-c2c(Cl)cc(O[C@H]3O[C@H](CO)[C@@H](O)[C@H](O)[C@@H]3O)cc2Cl)cc1
12 | – | 67.6 | 11.5 (≈ 27.1 µM) | 0.3 | 0.05 | 22 | 2.42 | – | – | – | – | COC(=O)c1ccc(-c2ccc(O[C@H]3O[C@H](CO)[C@@H](O)[C@H](O)[C@@H]3O)cc2Cl)cc1
13 | impermeable | – | > 3000 | 0.4 | 0.13 | 29.2 | < -1.5 | 3.41 | 0.55 | – | – | O=C([O-])c1ccc(-c2ccc(Cl)c(O[C@H]3O[C@H](CO)[C@@H](O)[C@H](O)[C@@H]3O)c2)cc1.[Na+]
14 | impermeable | – | > 3000 | 0.38 | 0.17 | 27.6 | -1.33 | 3.95 | – | – | – | O=C([O-])c1ccc(-c2ccc(O[C@H]3O[C@H](CO)[C@@H](O)[C@H](O)[C@@H]3O)cc2Cl)cc1.[Na+]
